Tested on: Plasmodium falciparum
Assay: Resistance index, ratio of IC50 for chloroquine-resistant Plasmodium falciparum K1 to IC50 for drug-sensitive Plasmodium falciparum 3D7
Assay type: functional
Settings: not given

Row | Compound | Ratio IC50
1 | O=C1C(c2ccc(Oc3ccccc3)cc2)=[N+]([O-])c2ccccc21 | 0.4
2 | O=C1C(c2ccc(Oc3ccccc3)cc2)=[N+]([O-])c2cc3c(cc21)OCO3 | 0.5
3 | COc1ccc2c(c1)C(=O)C(c1ccc(OC(F)(F)F)cc1)=[N+]2[O-] | 2.7
4 | COc1ccc(C2=[N+]([O-])c3cc(OC(F)(F)F)ccc3C2=O)cc1 | 5.3

Tested on: not listed separately
Assay: Cytotoxicity against human MCF7 cells after 48 hrs by MTT assay
Assay type: cell-based
Settings: not given

Row | Compound | CC50 at 48 h [µM]
5 | O=C1C(c2ccc(Oc3ccccc3)cc2)=[N+]([O-])c2ccccc21 | 11.1
6 | COc1ccc2c(c1)C(=O)C(c1ccccc1)=[N+]2[O-] | 13.4
7 | O=C1C(c2ccc(C(F)(F)F)cc2)=[N+]([O-])c2ccccc21 | 34.3
8 | CCCC1=[N+]([O-])c2ccccc2C1=O | 26.4
9 | O=C1C(c2ccc(Oc3ccccc3)cc2)=[N+]([O-])c2cc3c(cc21)OCO3 | 12.2
10 | O=C1C(c2ccc(CO)cc2)=[N+]([O-])c2ccccc21 | 39.5
11 | COc1ccc2c(c1)[N+]([O-])=C(c1ccc(Cl)cc1)C2=O | 10.4
12 | CCN(CC)c1ccc(C2=[N+]([O-])c3ccc(OC)cc3C2=O)cc1 | 17.6
13 | O=C1C(c2ccc(Oc3ccccc3)cc2)=[N+]([O-])c2cc(OCc3ccccc3)ccc21 | 2.2
14 | COc1ccc2c(c1)C(=O)C(c1ccc(-c3ccc(Cl)cc3)cc1)=[N+]2[O-] | 12.1
15 | COC(=O)c1ccc2c(c1)[N+]([O-])=C(c1ccc(OC)cc1)C2=O | 40.2
16 | O=C1C(c2ccc(Cl)c(Cl)c2)=[N+]([O-])c2cc3c(cc21)OCO3 | 7.4
17 | COc1ccc(C2=[N+]([O-])c3cc(Cl)ccc3C2=O)cc1 | 22.2
18 | COc1ccc(C2=[N+]([O-])c3cc(C)ccc3C2=O)cc1 | 14.9
19 | COc1ccc(C2=[N+]([O-])c3ccc(OC)cc3C2=O)c(C)c1 | 0.3
20 | COc1ccc2c(c1)C(=O)C(c1ccsc1)=[N+]2[O-] | 12.3
21 | COc1ccc2c(c1)C(=O)C(c1ccc(OC)c(C)c1)=[N+]2[O-] | > 33.6
22 | COc1ccc2c(c1)C(=O)C(c1ccc(C(C)(C)C)cc1)=[N+]2[O-] | 11
23 | O=C1C(c2ccc(Cl)c(C(F)(F)F)c2)=[N+]([O-])c2ccccc21 | 2
24 | Cc1ccc(C2=[N+]([O-])c3ccccc3C2=O)cc1 | 15
25 | COc1ccc2c(c1)C(=O)C(c1cc(OC)c3ccccc3c1)=[N+]2[O-] | 14.4
26 | COc1ccc2c(c1)C(=O)C(c1ccc(OC(F)(F)F)cc1)=[N+]2[O-] | 8.3
27 | COc1ccc(C2=[N+]([O-])c3cc(OC(F)(F)F)ccc3C2=O)cc1 | 11.7

Tested on: Plasmodium falciparum
Assay: Antimalarial activity against drug-sensitive Plasmodium falciparum 3D7 assessed as [3H]hypoxanthine incorporation by scintillation counting
Assay type: functional, organism-based
Settings: not given

Row | Compound | IC50 [µM]
28 | O=C1C(c2ccc(Oc3ccccc3)cc2)=[N+]([O-])c2ccccc21 | 0.148
29 | O=C1C(c2ccc(Oc3ccccc3)cc2)=[N+]([O-])c2cc3c(cc21)OCO3 | 0.285
30 | COc1ccc2c(c1)C(=O)C(c1ccc(OC(F)(F)F)cc1)=[N+]2[O-] | 0.03
31 | COc1ccc(C2=[N+]([O-])c3cc(OC(F)(F)F)ccc3C2=O)cc1 | 0.021

Tested on: not listed separately
Assay: Cytotoxicity against human KB cells after 72 hrs by alamar blue assay
Assay type: cell-based
Settings: not given
Method in brief: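 KB cells were seeded at 4×10^4 cells/mL in RPMI 1640 with 10% heat-inactivated FCS and left 24 h at 37 °C, 5% CO2. A dilution series was added in triplicate for 72 h, then AlamarBlue for 2–4 h. Fluorescence was read at ex 530/em 585 nm, with podophyllotoxin as positive control and values from curve fitting.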

Row | Compound | CC50 at 72 h [µM]
32 | COc1ccc2c(c1)C(=O)C(c1ccc(OC(F)(F)F)cc1)=[N+]2[O-] | 11
33 | COc1ccc(C2=[N+]([O-])c3cc(OC(F)(F)F)ccc3C2=O)cc1 | 16

Tested on: Plasmodium falciparum
Assay: Antimalarial activity against chloroquine-resistant Plasmodium falciparum FcB1 assessed as [3H]hypoxanthine incorporation after 48 hrs by beta-counter
Assay type: functional, organism-based
Settings: FcB1/Columbia
Method in brief: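 Primary assay (Toulouse) on FcB1 cultured in RPMI with 25 mM HEPES and 10% human serum, O RBCs. Serial dilutions in triplicate, 2% parasitaemia, 2% haematocrit, 48 h at 37 °C, 5% CO2. [3H]-hypoxanthine added at 24 h, freeze-thaw harvest, β-counting. IC50 by linear regression on the linear segment of the semilog inhibition curve. Three independent repeats.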

Row | Compound | IC50 [µM]
34 | O=C1C(c2ccc(Oc3ccccc3)cc2)=[N+]([O-])c2ccccc21 | 0.264
35 | COc1ccc2c(c1)C(=O)C(c1ccccc1)=[N+]2[O-] | 0.184
36 | O=C1C(c2ccc(C(F)(F)F)cc2)=[N+]([O-])c2ccccc21 | 1.17
37 | CCCC1=[N+]([O-])c2ccccc2C1=O | 12.2
38 | O=C1C(c2ccc(Oc3ccccc3)cc2)=[N+]([O-])c2cc3c(cc21)OCO3 | 0.165
39 | O=C1C(c2ccc(CO)cc2)=[N+]([O-])c2ccccc21 | 3.95
40 | COc1ccc2c(c1)[N+]([O-])=C(c1ccc(Cl)cc1)C2=O | 0.15
41 | CCN(CC)c1ccc(C2=[N+]([O-])c3ccc(OC)cc3C2=O)cc1 | 0.131
42 | O=C1C(c2ccc(Oc3ccccc3)cc2)=[N+]([O-])c2cc(OCc3ccccc3)ccc21 | 0.665
43 | COc1ccc2c(c1)C(=O)C(c1ccc(-c3ccc(Cl)cc3)cc1)=[N+]2[O-] | 0.63
44 | COC(=O)c1ccc2c(c1)[N+]([O-])=C(c1ccc(OC)cc1)C2=O | 0.206
45 | O=C1C(c2ccc(Cl)c(Cl)c2)=[N+]([O-])c2cc3c(cc21)OCO3 | 0.195
46 | COc1ccc(C2=[N+]([O-])c3cc(Cl)ccc3C2=O)cc1 | 0.191
47 | COc1ccc(C2=[N+]([O-])c3cc(C)ccc3C2=O)cc1 | 0.198
48 | COc1ccc(C2=[N+]([O-])c3ccc(OC)cc3C2=O)c(C)c1 | 1.04
49 | COc1ccc2c(c1)C(=O)C(c1ccsc1)=[N+]2[O-] | 0.27
50 | COc1ccc2c(c1)C(=O)C(c1ccc(OC)c(C)c1)=[N+]2[O-] | 0.044
51 | COc1ccc2c(c1)C(=O)C(c1ccc(C(C)(C)C)cc1)=[N+]2[O-] | 0.204
52 | O=C1C(c2ccc(Cl)c(C(F)(F)F)c2)=[N+]([O-])c2ccccc21 | 1.04
53 | Cc1ccc(C2=[N+]([O-])c3ccccc3C2=O)cc1 | 1.77
54 | COc1ccc2c(c1)C(=O)C(c1cc(OC)c3ccccc3c1)=[N+]2[O-] | 0.135
55 | COc1ccc2c(c1)C(=O)C(c1ccc(OC(F)(F)F)cc1)=[N+]2[O-] | 0.02
56 | COc1ccc(C2=[N+]([O-])c3cc(OC(F)(F)F)ccc3C2=O)cc1 | 0.133

Tested on: Plasmodium falciparum
Assay: Antimalarial activity against Plasmodium falciparum K1 assessed as [3H]hypoxanthine incorporation by scintillation counting
Assay type: functional, organism-based
Settings: not given

Row | Compound | IC50 [µM]
57 | O=C1C(c2ccc(Oc3ccccc3)cc2)=[N+]([O-])c2ccccc21 | 0.06
58 | O=C1C(c2ccc(Oc3ccccc3)cc2)=[N+]([O-])c2cc3c(cc21)OCO3 | 0.138
59 | COc1ccc2c(c1)C(=O)C(c1ccc(OC(F)(F)F)cc1)=[N+]2[O-] | 0.081
60 | COc1ccc(C2=[N+]([O-])c3cc(OC(F)(F)F)ccc3C2=O)cc1 | 0.112

Tested on: Plasmodium falciparum
Assay: Resistance index, ratio of IC50 for chloroquine-resistant Plasmodium falciparum FcB1 to IC50 for drug-sensitive Plasmodium falciparum 3D7
Assay type: functional
Settings: not given

Row | Compound | Ratio IC50
61 | O=C1C(c2ccc(Oc3ccccc3)cc2)=[N+]([O-])c2ccccc21 | 1.8
62 | O=C1C(c2ccc(Oc3ccccc3)cc2)=[N+]([O-])c2cc3c(cc21)OCO3 | 0.6
63 | COc1ccc2c(c1)C(=O)C(c1ccc(OC(F)(F)F)cc1)=[N+]2[O-] | 0.7
64 | COc1ccc(C2=[N+]([O-])c3cc(OC(F)(F)F)ccc3C2=O)cc1 | 6.3

Tested on: not listed separately
Assay: Selectivity index, ratio of CC50 for human MCF7 cells to IC50 for chloroquine-resistant Plasmodium falciparum FcB1
Assay type: functional
Settings: not given
Method in brief: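 XTT 0.5 mg/mL added for 180 min, formazan read at 450 nm, value taken from dose–response curves, two experiments in triplicate. This CC50 is divided by the FcB1 IC50 to give the index.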

Row | Compound | Ratio CC50/IC50
65 | O=C1C(c2ccc(Oc3ccccc3)cc2)=[N+]([O-])c2ccccc21 | 42
66 | COc1ccc2c(c1)C(=O)C(c1ccccc1)=[N+]2[O-] | 73
67 | O=C1C(c2ccc(C(F)(F)F)cc2)=[N+]([O-])c2ccccc21 | 29
68 | CCCC1=[N+]([O-])c2ccccc2C1=O | 2
69 | O=C1C(c2ccc(Oc3ccccc3)cc2)=[N+]([O-])c2cc3c(cc21)OCO3 | 74
70 | O=C1C(c2ccc(CO)cc2)=[N+]([O-])c2ccccc21 | 10
71 | COc1ccc2c(c1)[N+]([O-])=C(c1ccc(Cl)cc1)C2=O | 69
72 | CCN(CC)c1ccc(C2=[N+]([O-])c3ccc(OC)cc3C2=O)cc1 | 134
73 | O=C1C(c2ccc(Oc3ccccc3)cc2)=[N+]([O-])c2cc(OCc3ccccc3)ccc21 | 3.2
74 | COc1ccc2c(c1)C(=O)C(c1ccc(-c3ccc(Cl)cc3)cc1)=[N+]2[O-] | 19
75 | COC(=O)c1ccc2c(c1)[N+]([O-])=C(c1ccc(OC)cc1)C2=O | 194.9
76 | O=C1C(c2ccc(Cl)c(Cl)c2)=[N+]([O-])c2cc3c(cc21)OCO3 | 38.1
77 | COc1ccc(C2=[N+]([O-])c3cc(Cl)ccc3C2=O)cc1 | 116.5
78 | COc1ccc(C2=[N+]([O-])c3cc(C)ccc3C2=O)cc1 | 75
79 | COc1ccc(C2=[N+]([O-])c3ccc(OC)cc3C2=O)c(C)c1 | 0.3
80 | COc1ccc2c(c1)C(=O)C(c1ccsc1)=[N+]2[O-] | 45.5
81 | COc1ccc2c(c1)C(=O)C(c1ccc(OC)c(C)c1)=[N+]2[O-] | >764
82 | COc1ccc2c(c1)C(=O)C(c1ccc(C(C)(C)C)cc1)=[N+]2[O-] | 53.9
83 | O=C1C(c2ccc(Cl)c(C(F)(F)F)c2)=[N+]([O-])c2ccccc21 | 1.9
84 | Cc1ccc(C2=[N+]([O-])c3ccccc3C2=O)cc1 | 8.5
85 | COc1ccc2c(c1)C(=O)C(c1cc(OC)c3ccccc3c1)=[N+]2[O-] | 107
86 | COc1ccc2c(c1)C(=O)C(c1ccc(OC(F)(F)F)cc1)=[N+]2[O-] | 415
87 | COc1ccc(C2=[N+]([O-])c3cc(OC(F)(F)F)ccc3C2=O)cc1 | 88.1
